{
  "source": "the RNAGym collection of RNA variant scans (doi:10.1126/science.aae0568)",
  "parents": {"B1": {"name": "tRNA (parent)", "chain": "GUUCCGUUGGCGUAAUGGUAACGCGUCUCCCUCCUAAGGAGAAGACUGCGGGUUCGAGUCCCGUACGGAACG"}},
  "note": "Variants at the floor of the assay were thinned out.",
  "data": [
    {"variants_of": "B1", "test": "yeast fitness relative to wild type (ratio to wild type); higher = fitter; tRNA-Arg(CCU), competitive growth, 37 C, YPD", "in_short": "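Variants of the tRNA-Arg(CCU) gene, chemically synthesised with a 3% per-site mutation rate at 69 sites, were placed at the native genomic locus in Saccharomyces cerevisiae. The pooled strains were competed in YPD at 37°C for 24 hours in six parallel replicates. Gene amplicons from the start population and from each end population were read by 100-nucleotide paired-end sequencing. Darwinian fitness relative to wild type came from changes in genotype frequencies; genotypes needed ≥ 100 starting reads, and estimates < 0.5 were set to 0.5.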", "values": [
      {"variant": "C11A U28C A43G A65C", "yeast fitness": "≤ 0.5"},
      {"variant": "C11G A14U A36U G38C", "yeast fitness": 0.553},
      {"variant": "C11G A45G C49U C55A A70U", "yeast fitness": "≤ 0.5"},
      {"variant": "C11G C55G A57C C66U", "yeast fitness": "≤ 0.5"},
      {"variant": "C11G A42C", "yeast fitness": 0.636},
      {"variant": "C11G A42G", "yeast fitness": 0.649},
      {"variant": "C11G A42U", "yeast fitness": 0.608},
      {"variant": "C11G G18C C27A C66U", "yeast fitness": 0.636},
      {"variant": "C11G C29U C34U", "yeast fitness": 0.506},
      {"variant": "C11G C33G A37U A45U", "yeast fitness": 0.64},
      {"variant": "C11G A21U C24U U64A A65G G67U", "yeast fitness": 0.573},
      {"variant": "C11A G18A G67A", "yeast fitness": "≤ 0.5"},
      {"variant": "C11G C31U C46G G63A", "yeast fitness": "≤ 0.5"},
      {"variant": "C11A U35A C61U G67A", "yeast fitness": "≤ 0.5"},
      {"variant": "C11G A14U A36U G38C C55U G56C", "yeast fitness": "≤ 0.5"},
      {"variant": "C11G A36U A42G A43C", "yeast fitness": 0.527},
      {"variant": "C11G A14U C24A C61A", "yeast fitness": "≤ 0.5"},
      {"variant": "C11A U16C U32G G48A C49G C55A", "yeast fitness": "≤ 0.5"},
      {"variant": "C11G A45C", "yeast fitness": 0.59},
      {"variant": "C11G A45U", "yeast fitness": 0.666},
      {"variant": "C11G A20G C49G", "yeast fitness": "≤ 0.5"},
      {"variant": "C11G A14U C34A A69C", "yeast fitness": "≤ 0.5"},
      {"variant": "C11G A20G C33U A37U", "yeast fitness": "≤ 0.5"},
      {"variant": "C11G A36C A45G A57C C61G", "yeast fitness": "≤ 0.5"},
      {"variant": "C11A U35G", "yeast fitness": 0.514},
      {"variant": "C11G A15C G50C", "yeast fitness": "≤ 0.5"},
      {"variant": "C11G A15U C24G A40G C62U A70C", "yeast fitness": 0.614},
      {"variant": "C11A U59C C66U A70C", "yeast fitness": "≤ 0.5"},
      {"variant": "C11G C24G U54C G67C", "yeast fitness": "≤ 0.5"},
      {"variant": "C11A G38C", "yeast fitness": 0.586},
      {"variant": "C11A G38A", "yeast fitness": 0.579},
      {"variant": "C11A G41A A45U C55A", "yeast fitness": "≤ 0.5"},
      {"variant": "C11A U13C C27A C60A", "yeast fitness": "≤ 0.5"},
      {"variant": "C11G G12A C31G U59G A65G", "yeast fitness": "≤ 0.5"},
      {"variant": "C11G G18A G23A", "yeast fitness": "≤ 0.5"},
      {"variant": "C11G A21G C34A", "yeast fitness": "≤ 0.5"},
      {"variant": "C11G C24U U28C C66G", "yeast fitness": "≤ 0.5"},
      {"variant": "C11G A21G C34G A40C", "yeast fitness": "≤ 0.5"},
      {"variant": "C11G A36C G56A A69U", "yeast fitness": "≤ 0.5"},
      {"variant": "C11G C46U A65C", "yeast fitness": 0.561},
      {"variant": "C11G A15C G18A C30G U47G G67A", "yeast fitness": 0.656},
      {"variant": "C11G C30G C33A C66U", "yeast fitness": "≤ 0.5"},
      {"variant": "C11A U32C A70C", "yeast fitness": 0.549},
      {"variant": "C11G A21U", "yeast fitness": 0.536},
      {"variant": "C11G C31G C55G C60A", "yeast fitness": "≤ 0.5"},
      {"variant": "C11G G12C A40G U47C G50C", "yeast fitness": 0.897},
      {"variant": "C11A G25A A43G A65C", "yeast fitness": "≤ 0.5"},
      {"variant": "C11G A43U A45G U47C", "yeast fitness": "≤ 0.5"},
      {"variant": "C11G G12C G23C A40G", "yeast fitness": "≤ 0.5"},
      {"variant": "C11A U26A U54A", "yeast fitness": "≤ 0.5"},
      {"variant": "C11A U13A A20G C61U A69C", "yeast fitness": "≤ 0.5"},
      {"variant": "C11A U16C A21G", "yeast fitness": "≤ 0.5"},
      {"variant": "C11G C27G", "yeast fitness": "≤ 0.5"},
      {"variant": "C11A G23C C33U A43U A45C G58A A69C", "yeast fitness": "≤ 0.5"},
      {"variant": "C11G A37C A42U", "yeast fitness": "≤ 0.5"},
      {"variant": "C11G C24U C34A A37C C55G", "yeast fitness": 0.526},
      {"variant": "C11G C24G A57G", "yeast fitness": "≤ 0.5"},
      {"variant": "C11A G23C A42U", "yeast fitness": "≤ 0.5"},
      {"variant": "C11G A15G C22A U26A A40U U54C C62A", "yeast fitness": "≤ 0.5"},
      {"variant": "C11A G25A", "yeast fitness": 0.572},
      {"variant": "C11A G68A", "yeast fitness": 0.583},
      {"variant": "C11G C24U A57G G68C", "yeast fitness": "≤ 0.5"},
      {"variant": "C11G A36C G41A C66U", "yeast fitness": "≤ 0.5"},
      {"variant": "C11G A36C G56A", "yeast fitness": 0.533},
      {"variant": "C11A G25C C29U A65C A70U", "yeast fitness": 0.541},
      {"variant": "C11A G56A C66G", "yeast fitness": 0.533},
      {"variant": "C11G A14U G48C", "yeast fitness": 0.58},
      {"variant": "C11G A37G G38A A45U A70G", "yeast fitness": "≤ 0.5"},
      {"variant": "C11G C30G C31G U32A C55G G67A", "yeast fitness": 0.696},
      {"variant": "C11G G12A C31G", "yeast fitness": "≤ 0.5"},
      {"variant": "C11G A36C G52C G56A", "yeast fitness": "≤ 0.5"},
      {"variant": "C11G C49U G50A C61U", "yeast fitness": "≤ 0.5"},
      {"variant": "C11A G51A", "yeast fitness": 0.618},
      {"variant": "C11G A21U C24G G51A G68A", "yeast fitness": "≤ 0.5"},
      {"variant": "C11A G51C C66G", "yeast fitness": 0.713},
      {"variant": "C11G A14C A42U G51C C60U", "yeast fitness": "≤ 0.5"},
      {"variant": "C11G C29G U32G G38A U53C", "yeast fitness": "≤ 0.5"},
      {"variant": "C11G A15U G38A C46G G56C", "yeast fitness": "≤ 0.5"},
      {"variant": "C11A G25A C46G A57U", "yeast fitness": "≤ 0.5"},
      {"variant": "C11G A21U U26C", "yeast fitness": "≤ 0.5"},
      {"variant": "C11A U13G G51A", "yeast fitness": "≤ 0.5"},
      {"variant": "C11G A36C C46G C60G", "yeast fitness": 0.68},
      {"variant": "C11G C49A A57U U64A G67U", "yeast fitness": "≤ 0.5"},
      {"variant": "C11G C22A C31A C61A", "yeast fitness": "≤ 0.5"}
    ]}
  ]
}
